Assay results taken from ChEMBL document CHEMBL2401625, “Synthesis and evaluation of pharmacological properties of some new xanthone derivatives with piperazine moiety” (Bioorg Med Chem Lett, 2013).
The source made the active and inactive calls. No cut-off for these calls is given here.

Assays:
[1] = biological target: T1, 5-hydroxytryptamine receptor 1A (Homo sapiens, UniProt P08908); experiment: Displacement of [3H]8-OH-DPAT from human 5HT1A receptor expressed in HEK293 cells after 1 hr; type: cell-based
T1 sequence (P08908 whole entry): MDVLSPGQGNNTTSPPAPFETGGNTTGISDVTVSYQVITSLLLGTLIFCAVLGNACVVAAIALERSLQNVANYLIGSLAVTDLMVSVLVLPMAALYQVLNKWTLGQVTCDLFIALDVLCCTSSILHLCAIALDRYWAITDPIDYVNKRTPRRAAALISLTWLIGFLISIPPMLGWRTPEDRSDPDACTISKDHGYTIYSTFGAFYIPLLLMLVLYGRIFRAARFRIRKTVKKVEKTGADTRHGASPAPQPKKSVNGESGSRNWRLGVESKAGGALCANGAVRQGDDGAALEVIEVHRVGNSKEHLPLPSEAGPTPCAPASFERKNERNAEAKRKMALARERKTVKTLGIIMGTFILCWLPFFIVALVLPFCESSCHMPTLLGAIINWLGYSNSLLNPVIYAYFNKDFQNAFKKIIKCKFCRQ

[2] = biological target: 5-hydroxytryptamine receptor 6 (Homo sapiens, UniProt P50406); experiment: Displacement of [3H]LSD from human 5HT6 receptor expressed in HEK293 cells after 1 hr; type: cell-based
5-hydroxytryptamine receptor 6, sequence (P50406 whole entry): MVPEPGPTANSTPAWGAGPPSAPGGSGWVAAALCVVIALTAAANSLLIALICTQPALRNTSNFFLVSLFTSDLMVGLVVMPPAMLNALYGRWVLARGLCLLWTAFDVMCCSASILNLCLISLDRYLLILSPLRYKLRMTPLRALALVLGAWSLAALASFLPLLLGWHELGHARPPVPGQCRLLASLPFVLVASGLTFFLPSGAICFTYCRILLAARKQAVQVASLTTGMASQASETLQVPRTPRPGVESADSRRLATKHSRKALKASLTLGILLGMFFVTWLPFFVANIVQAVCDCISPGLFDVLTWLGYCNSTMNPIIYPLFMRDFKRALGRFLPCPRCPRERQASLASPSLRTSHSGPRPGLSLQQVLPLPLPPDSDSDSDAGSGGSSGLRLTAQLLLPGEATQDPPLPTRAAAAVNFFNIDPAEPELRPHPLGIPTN

[3] = biological target: 5-hydroxytryptamine receptor 7 (Homo sapiens, UniProt P34969); experiment: Displacement of [3H]5-CT from human 5HT7b receptor expressed in HEK293 cells after 1 hr; type: cell-based
5-hydroxytryptamine receptor 7, sequence (P34969 whole entry): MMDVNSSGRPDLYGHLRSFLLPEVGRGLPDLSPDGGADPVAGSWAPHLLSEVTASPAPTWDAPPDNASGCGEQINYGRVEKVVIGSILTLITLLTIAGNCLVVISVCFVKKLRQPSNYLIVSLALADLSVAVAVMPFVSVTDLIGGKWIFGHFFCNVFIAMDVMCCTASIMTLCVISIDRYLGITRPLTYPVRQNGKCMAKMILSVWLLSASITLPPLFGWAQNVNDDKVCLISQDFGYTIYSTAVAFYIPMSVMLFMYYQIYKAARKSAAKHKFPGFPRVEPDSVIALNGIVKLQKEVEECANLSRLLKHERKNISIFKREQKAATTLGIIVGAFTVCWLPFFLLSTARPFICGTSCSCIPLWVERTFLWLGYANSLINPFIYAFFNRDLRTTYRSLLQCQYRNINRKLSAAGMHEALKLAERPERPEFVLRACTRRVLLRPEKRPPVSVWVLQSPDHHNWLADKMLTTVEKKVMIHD

[4] = biological target: T2, Adrenergic receptor alpha-1 (Rattus norvegicus, UniProt P15823+P23944+P43140); experiment: Displacement of [3H]prazosin from alpha1-adrenergic receptor in rat cerebral cortex after 30 mins by scintillation counting; type: tissue-based
T2 sequence (P15823 whole entry): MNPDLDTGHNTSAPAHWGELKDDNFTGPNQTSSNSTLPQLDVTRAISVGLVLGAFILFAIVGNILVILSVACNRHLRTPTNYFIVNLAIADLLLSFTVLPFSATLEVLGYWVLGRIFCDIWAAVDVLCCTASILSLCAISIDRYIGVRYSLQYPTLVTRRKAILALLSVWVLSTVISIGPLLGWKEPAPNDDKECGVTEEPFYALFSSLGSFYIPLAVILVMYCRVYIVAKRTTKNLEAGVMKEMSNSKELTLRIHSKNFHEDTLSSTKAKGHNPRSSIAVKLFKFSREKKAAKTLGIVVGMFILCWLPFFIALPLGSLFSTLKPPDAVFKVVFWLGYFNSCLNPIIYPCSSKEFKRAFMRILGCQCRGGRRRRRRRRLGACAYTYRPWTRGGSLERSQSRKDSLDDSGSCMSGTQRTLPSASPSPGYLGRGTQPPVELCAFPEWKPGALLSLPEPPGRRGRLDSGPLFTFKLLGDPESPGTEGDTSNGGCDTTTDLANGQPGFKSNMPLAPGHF
T2 sequence (P23944 whole entry): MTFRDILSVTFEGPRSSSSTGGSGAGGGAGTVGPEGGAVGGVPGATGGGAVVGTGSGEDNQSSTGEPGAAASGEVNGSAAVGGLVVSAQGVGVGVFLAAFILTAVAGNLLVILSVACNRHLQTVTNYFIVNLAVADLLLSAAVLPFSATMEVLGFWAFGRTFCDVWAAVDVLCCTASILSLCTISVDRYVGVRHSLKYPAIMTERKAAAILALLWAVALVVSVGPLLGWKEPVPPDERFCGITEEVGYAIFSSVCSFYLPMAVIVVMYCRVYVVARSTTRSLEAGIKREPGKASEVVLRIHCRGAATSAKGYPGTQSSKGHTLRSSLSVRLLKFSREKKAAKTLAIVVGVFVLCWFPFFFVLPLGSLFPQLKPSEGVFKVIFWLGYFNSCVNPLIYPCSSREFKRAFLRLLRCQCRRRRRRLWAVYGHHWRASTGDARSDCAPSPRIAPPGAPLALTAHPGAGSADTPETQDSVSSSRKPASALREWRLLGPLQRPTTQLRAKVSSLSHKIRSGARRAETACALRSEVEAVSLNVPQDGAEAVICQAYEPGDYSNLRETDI
T2 sequence (P43140 whole entry): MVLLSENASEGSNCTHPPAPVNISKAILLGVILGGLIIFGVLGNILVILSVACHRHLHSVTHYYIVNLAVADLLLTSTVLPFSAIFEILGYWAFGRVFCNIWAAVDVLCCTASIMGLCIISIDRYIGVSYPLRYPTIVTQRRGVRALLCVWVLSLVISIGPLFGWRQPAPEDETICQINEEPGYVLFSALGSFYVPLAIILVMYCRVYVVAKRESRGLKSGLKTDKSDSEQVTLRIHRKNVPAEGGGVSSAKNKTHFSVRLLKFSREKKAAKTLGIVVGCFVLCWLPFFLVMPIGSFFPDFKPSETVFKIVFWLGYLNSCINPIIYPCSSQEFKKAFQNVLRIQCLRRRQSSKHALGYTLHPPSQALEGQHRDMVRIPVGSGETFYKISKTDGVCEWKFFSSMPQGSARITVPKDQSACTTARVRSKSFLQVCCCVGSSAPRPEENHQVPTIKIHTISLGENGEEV
Method in brief: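 Radioligand binding on rat brain tissue membranes, run in 96-well format. [3H]prazosin was used for α1 (n = 2) and [3H]CGP-12177 for β1 (n = 2). Ki was calculated by the Cheng–Prusoff equation.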

[5] = Displacement of [3H]CGP-12177 from beta1-adrenergic receptor in rat cerebral cortex after 60 mins by scintillation counting; type: tissue-based
Method in brief: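 Radioligand binding on rat brain tissue membranes, run in 96-well format. Ki was calculated by the Cheng–Prusoff equation.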

[6] = species on record: Rattus norvegicus; experiment: Displacement of [3H]CGP-12177 from beta1-adrenergic receptor in rat cerebral cortex at 50 uM after 60 mins by scintillation counting; type: tissue-based
[7] = test system: Mus musculus; experiment: Neurotoxicity in CF1 mouse assessed as minimal motor impairment at 300 mg/kg, ip after 4 hrs by rotorod test; type: toxicity, organism-based; parameters: dose 300 mg/kg, route intraperitoneal; details: in vivo
Method in brief: (§1)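 Rotarod neurotoxicity screen in mice dosed i.p. at 30, 100 or 300 mg/kg, read 0.5 or 4 h after dosing. The animal must stay on a rod rotating at 6 rpm without falling, measured 3 times within 1 min. A fall counts as minimal motor impairment. Result is recorded as impaired animals over animals used.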

[8] = test system: Mus musculus; experiment: Neurotoxicity in CF1 mouse assessed as minimal motor impairment at 300 mg/kg, ip after 0.5 hrs by rotorod test; type: toxicity, organism-based; parameters: dose 300 mg/kg, route intraperitoneal; details: in vivo; method in brief: as §1
[9] = test system: Mus musculus; experiment: Neurotoxicity in CF1 mouse assessed as minimal motor impairment at 100 mg/kg, ip after 4 hrs by rotorod test; type: toxicity, organism-based; parameters: dose 100 mg/kg, route intraperitoneal; details: in vivo; method in brief: as §1
[10] = test system: Mus musculus; experiment: Neurotoxicity in CF1 mouse assessed as minimal motor impairment at 30 mg/kg, ip after 4 hrs by rotorod test; type: toxicity, organism-based; parameters: dose 30 mg/kg, route intraperitoneal; details: in vivo; method in brief: as §1
[11] = test system: Mus musculus; experiment: Neurotoxicity in CF1 mouse assessed as minimal motor impairment at 30 mg/kg, ip after 0.5 hrs by rotorod test; type: toxicity, organism-based; parameters: dose 30 mg/kg, route intraperitoneal; details: in vivo; method in brief: as §1

| SMILES | Ki [1] | Ki [2] | Ki [3] | Ki [4] | Ki [5] | inhibition [6] | Activity [7] | Activity [8] | Activity [9] | Activity [10] | Activity [11] |
| --- | --- | --- | --- | --- | --- | --- | --- | --- | --- | --- | --- |
| COc1ccccc1N1CCN(Cc2ccc3oc4ccccc4c(=O)c3c2)CC1.Cl | 0.117 µM | 5.94 µM | 0.426 µM | 3.66 µM | > 10 µM |  |  |  |  |  |  |
| COc1ccc2c(=O)c3cc(CN4CCN(c5ccccc5OC)CC4)ccc3oc2c1.Cl | 0.429 µM | 13.6 µM | 1.14 µM | 0.38 µM | > 30 µM |  |  |  |  |  |  |
| CN1CCN(Cc2cccc3c(=O)c4ccc(Cl)cc4oc23)CC1.Cl.Cl.Cl | 13.3 µM | 19.5 µM | 10.5 µM | 0.65 µM |  | inactive |  |  |  |  |  |
| COc1ccc2c(=O)c3cc(CN4CCN(c5ccccc5OC)CC4)ccc3oc2c1 |  |  |  |  |  |  | Non-toxic | Non-toxic | Non-toxic | Non-toxic | Non-toxic |
| COc1ccc2c(=O)c3cc(CN4CCN(Cc5ccccc5)CC4)ccc3oc2c1.Cl.Cl | 1.67 µM | 8.84 µM | 13.5 µM | 0.31 µM |  |  |  |  |  |  |  |
